Measured values reported in ChEMBL document CHEMBL4619794, “2-Aminooxazole as a Novel Privileged Scaffold in Antitubercular Medicinal Chemistry” (ACS Med Chem Lett, 2020).
In brackets after ≈: the same amount, converted by molar mass.

Legend:
[1] = Kinetic solubility of compound in PBS at pH 7.4 incubated for 4 hrs by HPLC-MS/MS analysis; type: physicochemical; settings: read-out: Kinetic_solubility
[2] = Metabolic stability in human liver microsomes assessed as intrinsic clearance at 1 uM measured upto 60 mins by HPLC-MS/MS analysis; type: ADME, Microsome; settings: read-out: CLH
In short: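 Intrinsic clearance derived from the microsomal in vitro half-life as (0.693/t1/2) × (mL incubation/mg microsomes) × (45 mg microsomes/g liver) × (20 g liver/kg body weight). Expressed in mL min–1 kg–1.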

[3] = Kinetic solubility of compound in water incubated for 4 hrs by HPLC-MS/MS analysis; type: physicochemical; settings: read-out: Kinetic_solubility
[4] = Metabolic stability in human liver microsomes assessed as half life at 1 uM measured upto 60 mins by HPLC-MS/MS analysis; type: ADME, Microsome
In short: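 Half-life of the compound in human liver microsomes, expressed in minutes. Reported as mean ± SD, n = 3.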

[5] = Glutathione reactivity of compound assessed as GSH adduct formation incubated for 24 hrs by HPLC-MS analysis; type: physicochemical; parameters: concentration or dose not given beside the values
In short: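 Compounds incubated 24 h with GSH in 1:100 molar excess, then analysed by HPLC–MS/MS in full-scan mode. Both the singly charged [M + H]+ and doubly charged [M + 2H]2+ conjugate ions were monitored. Percentage conjugate = (sum of both conjugate ion peak areas)/(parent [M + H]+ peak area).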

[6] = test system: Mycobacterium tuberculosis; experiment: Antimycobacterial activity against Mycobacterium tuberculosis H37Rv ATCC 27294 assessed as reduction in bacterial growth incubated for […] by alamar blue assay; type: functional
[7] = test system: Mycobacterium tuberculosis; experiment: Antimycobacterial activity against Mycobacterium tuberculosis assessed as reduction in bacterial growth by microdilution method; type: functional
Vero = experiment: Cytotoxicity against African green monkey Vero cells; type: cell-based; settings: chlorocebus sabaeus
[8] = test system: Mycobacterium tuberculosis; experiment: Antimycobacterial activity against Mycobacterium tuberculosis assessed as reduction in bacterial growth incubated for 21 days by REMA assay; type: functional; settings: 504 h

COc1ccc(-c2csc(Nc3ccc(C)cc3)n2)cc1
solubility kinetic at 4 h [1]: 1.2 µM (≈ 0.356 µg/mL) | CLint scaled at 1 µM [2]: 42.9 mL/min/kg | solubility kinetic at 4 h [3]: 20 µM (≈ 5.93 µg/mL) | half-life at 1 µM [4]: 14.5 min | Activity [5]: 13.9% | MIC [6]: 13 µM (≈ 3.85 µg/mL)

Cc1ccc(Nc2nc(-c3cc(C(F)(F)F)ccc3F)cs2)cc1
solubility kinetic at 4 h [1]: 7.5 µM (≈ 2.64 µg/mL) | CLint scaled at 1 µM [2]: 27.9 mL/min/kg | solubility kinetic at 4 h [3]: 24 µM (≈ 8.46 µg/mL) | half-life at 1 µM [4]: 22.4 min | Activity [5]: 10.4% | MIC [6]: 27.5 µM (≈ 9.69 µg/mL)

CCOC(=O)c1cc(-c2csc(Nc3ccc(C)cc3)n2)on1
solubility kinetic at 4 h [1]: 27.7 µM (≈ 9.12 µg/mL) | MIC [7]: 1.5 µM (≈ 0.494 µg/mL) | CLint scaled at 1 µM [2]: 189 mL/min/kg | solubility kinetic at 4 h [3]: 54.9 µM (≈ 18.1 µg/mL) | half-life at 1 µM [4]: 3.3 min | Activity [5]: 3.7%

Cc1ccc(Nc2nc(-c3cc(C(=O)Nc4ccccn4)no3)cs2)cc1
solubility kinetic at 4 h [1]: 2.4 µM (≈ 0.906 µg/mL) | MIC [7]: 0.16 µM (≈ 0.0604 µg/mL) | CLint scaled at 1 µM [2]: 38.8 mL/min/kg | solubility kinetic at 4 h [3]: 2.9 µM (≈ 1.09 µg/mL) | half-life at 1 µM [4]: 16.1 min | Activity [5]: 7.1%

Cc1ccc(Nc2nc(-c3cc(C(F)(F)F)ccc3F)co2)cc1
solubility kinetic at 4 h [1]: 5.9 µM (≈ 1.98 µg/mL) | CLint scaled at 1 µM [2]: 27.6 mL/min/kg | solubility kinetic at 4 h [3]: 5.2 µM (≈ 1.75 µg/mL) | half-life at 1 µM [4]: 22.6 min | Activity [5]: 14.2% | MIC [6]: 12.3 µM (≈ 4.14 µg/mL)

COc1ccc(-c2coc(Nc3ccc(C)cc3)n2)cc1
solubility kinetic at 4 h [1]: 1.1 µM (≈ 0.308 µg/mL) | CLint scaled at 1 µM [2]: 29.9 mL/min/kg | solubility kinetic at 4 h [3]: 0.7 µM (≈ 0.196 µg/mL) | half-life at 1 µM [4]: 20.9 min | Activity [5]: 14.2% | MIC [6]: > 100 µM

CCOC(=O)c1cc(-c2coc(Nc3ccc(C)cc3)n2)on1
Activity (Vero): Non-Toxic | solubility kinetic at 4 h [1]: 6.8 µM (≈ 2.13 µg/mL) | CLint scaled at 1 µM [2]: 226 mL/min/kg | solubility kinetic at 4 h [3]: 9.1 µM (≈ 2.85 µg/mL) | half-life at 1 µM [4]: 2.7 min | Activity [5]: 15.8% | MIC [6]: 2.3 µM (≈ 0.721 µg/mL)

Cc1ccc(Nc2nc(-c3cc(C(=O)Nc4ccccn4)no3)co2)cc1
Activity (Vero): Non-Toxic | solubility kinetic at 4 h [1]: 9.3 µM (≈ 3.36 µg/mL) | CLint scaled at 1 µM [2]: 41.5 mL/min/kg | solubility kinetic at 4 h [3]: 24 µM (≈ 8.67 µg/mL) | half-life at 1 µM [4]: 15 min | MIC [8]: 6.9 µM (≈ 2.49 µg/mL) | Activity [5]: 2.1%
